In brackets after ≈: the same amount, converted by molar mass.
System: Platelet
Assay: Inhibition of arachidonic acid-induced platelet aggregation in human platelet-rich plasma
Format: functional, cell-free
How it was run: (§1)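 Citrated human PRP from forearm-vein blood (3.8% citrate 1:9, spun 1250 rpm for 18 min at room temperature), adjusted to […] with PPP. Platelets stirred at 1000 rpm and preincubated 3 min at 37 °C with compound or 0.25% DMSO. Inducers were ADP 6 µM, adrenalin 2 µM, arachidonic acid 100 µM, or collagen. Turbidimetric aggregometry read-out; IC50 given as mean ± SE.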

Row | Structure (SMILES) | IC50 [µg/mL]
1 | OC[C@H]1O[C@@H](Oc2cc(O)cc(/C=C/c3ccc(O)cc3)c2)[C@H](O)[C@@H](O)[C@@H]1O [PICEID] | 57.2 (≈ 147 µM)

System: Platelet
Assay: Inhibition of collagen-induced platelet aggregation in human platelet-rich plasma
Format: functional, cell-free
How it was run: as §1

Row | Structure (SMILES) | IC50 [µg]
2 | COc1ccc(/C=C\c2cc(O)cc(O)c2)cc1 | 33.9

System: Platelet
Assay: Inhibition of adenosine diphosphate-induced platelet aggregation in human platelet-rich plasma
Format: functional, cell-free
How it was run: as §1

Row | Structure (SMILES) | IC50 [µg/mL]
3 | COc1ccc(/C=C/c2cc(OC)c(OC)c(OC)c2)c(O[C@@H]2O[C@H](CO)[C@@H](O)[C@H](O)[C@H]2O)c1 | 300 (≈ 627 µM)
4 | COc1ccc(/C=C/c2cc(O)cc(O)c2)cc1 [RESVERATROL 4'-METHYL ETHER] | 119 (≈ 492 µM)
5 | COc1ccc(/C=C\c2cc(O)cc(O)c2)cc1 | 101 (≈ 415 µM)
6 | COc1ccc(/C=C\c2cc(OC)c(OC)c(OC)c2)c(O)c1O [COMBRETASTATIN A-1] | 60.6 (≈ 182 µM)
7 | COc1ccc(/C=C/c2cc(OC)c(OC)c(OC)c2)c(O)c1 | 300 (≈ 948 µM)
8 | COc1ccc(/C=C\c2cc(OC)c(OC)c(OC)c2)cc1O [COMBRETASTATIN A4] | 75.2 (≈ 238 µM)

The next lines start with the values.

Row | IC50 [µg/mL] | Structure (SMILES)
9 | 300 (≈ 530 µM) | COc1ccc(/C=C/c2cc(O[C@@H]3O[C@H](CO)[C@@H](O)[C@H](O)[C@H]3O)cc(O[C@@H]3O[C@H](CO)[C@@H](O)[C@H](O)[C@H]3O)c2)cc1
10 | 84.9 (≈ 217 µM) | OC[C@H]1O[C@@H](Oc2cc(O)cc(/C=C/c3ccc(O)cc3)c2)[C@H](O)[C@@H](O)[C@@H]1O [PICEID]
11 | 198 (≈ 490 µM) | COc1ccc(/C=C\c2cc(O)cc(O[C@@H]3O[C@H](CO)[C@@H](O)[C@H](O)[C@H]3O)c2)cc1
12 | 300 (≈ 742 µM) | COc1ccc(/C=C/c2cc(O)cc(O[C@@H]3O[C@H](CO)[C@@H](O)[C@H](O)[C@H]3O)c2)cc1
13 | 120 (≈ 308 µM) | OC[C@H]1O[C@@H](Oc2cc(O)cc(/C=C\c3ccc(O)cc3)c2)[C@H](O)[C@@H](O)[C@@H]1O [Z-PICEID]
14 | 300 (≈ 530 µM) | COc1ccc(/C=C\c2cc(O[C@@H]3O[C@H](CO)[C@@H](O)[C@H](O)[C@H]3O)cc(O[C@@H]3O[C@H](CO)[C@@H](O)[C@H](O)[C@H]3O)c2)cc1

Source: ChEMBL document CHEMBL1158326, “Isolation, synthesis, and antiplatelet aggregation activity of resveratrol 3-O-beta-D-glucopyranoside and related compounds” (J Nat Prod, 1997)
